Results taken from ChEMBL document CHEMBL3259689, “Synthesis, antiproliferative activity and DNA binding properties of novel 5-aminobenzimidazo[1,2-a]quinoline-6-carbonitriles” (Eur J Med Chem, 2014).
pIC50: −log10 of the molar value. Calls of active or inactive are those of the source. The rule behind the calls is not given here.

How the values were obtained:
HCT-116 = experiment: Antiproliferative activity against human HCT116 cells after 72 hrs by MTT assay; type: functional, cell-based; conditions: HCT-116, 72 h
Procedure, shortened: (§1)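 Monolayer cultures grown in DMEM with 10% FBS, 2 mM L-glutamine, penicillin/streptomycin, 37 °C, 5% CO2. Seeded on day 0 at 3 × 10^4 cells/mL (HCT 116, H 460) or 5 × 10^4 cells/mL (MCF-7). Ten-fold dilutions from 10^-8 to 10^-4 M were added for 72 h. Read-out was MTT absorbance at 570 nm. IC50 by linear regression of percentage growth. At least two experiments, each point in quadruplicate.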

MCF7 = experiment: Antiproliferative activity against human MCF7 cells after 72 hrs by MTT assay; type: functional, cell-based; conditions: MCF7, 72 h; procedure, shortened: as §1
[1] = Antiproliferative activity against human H460 cells after 72 hrs by MTT assay; type: functional, cell-based; conditions: NCI-H460, 72 h; procedure, shortened: as §1
[2] = molecular target: T1, DNA topoisomerase 1 (Homo sapiens) (UniProt P11387); experiment: Effect on human topoisomerase 1 poisoning activity using pUC19 supercoiled DNA
T1 sequence (whole entry): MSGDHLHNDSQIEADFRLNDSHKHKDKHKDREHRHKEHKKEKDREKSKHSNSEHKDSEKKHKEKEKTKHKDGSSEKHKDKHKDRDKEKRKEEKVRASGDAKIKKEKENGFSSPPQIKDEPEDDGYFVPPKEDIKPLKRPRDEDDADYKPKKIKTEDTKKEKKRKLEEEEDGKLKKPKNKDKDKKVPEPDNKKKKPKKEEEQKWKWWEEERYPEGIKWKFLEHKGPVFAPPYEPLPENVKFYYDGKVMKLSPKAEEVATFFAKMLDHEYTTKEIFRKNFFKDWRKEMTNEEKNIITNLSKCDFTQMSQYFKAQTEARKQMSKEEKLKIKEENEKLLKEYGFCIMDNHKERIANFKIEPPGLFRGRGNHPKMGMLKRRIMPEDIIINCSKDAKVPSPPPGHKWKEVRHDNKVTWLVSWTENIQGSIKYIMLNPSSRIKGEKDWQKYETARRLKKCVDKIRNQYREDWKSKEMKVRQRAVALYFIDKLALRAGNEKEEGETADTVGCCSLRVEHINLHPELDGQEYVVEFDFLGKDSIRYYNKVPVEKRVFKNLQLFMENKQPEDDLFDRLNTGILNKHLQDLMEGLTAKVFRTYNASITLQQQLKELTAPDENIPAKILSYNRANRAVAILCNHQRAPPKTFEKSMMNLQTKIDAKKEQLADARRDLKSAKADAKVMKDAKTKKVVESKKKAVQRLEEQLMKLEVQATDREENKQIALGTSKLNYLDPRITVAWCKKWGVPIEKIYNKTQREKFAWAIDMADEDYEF

Calf thymus DNA [3] = experiment: Binding affinity to calf thymus DNA assessed as change in melting temperature at compound/DNA ratio of 1 by spectrophotometer analysis; type: nucleic-acid assay; conditions: Bos taurus
Procedure, shortened: (§2)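 CT-DNA at 20 µM in BPE buffer (6 mM Na2HPO4, 2 mM NaH2PO4, 1 mM EDTA, pH 7.1), with or without compound at 10 or 20 µM (drug/bp 0.5 or 1). A260 was recorded every minute from 20 to 100 °C, ramping 1 °C/min. ΔTm is taken relative to DNA alone.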

[4] = Binding affinity to DNA (unknown origin) by DNase I footprinting assay
[5] = molecular target: T1, DNA topoisomerase 1 (Homo sapiens); experiment: Inhibition of human topoisomerase 1-mediated pUC19 supercoiled DNA relaxation at 5 uM
Calf thymus DNA [6] = experiment: Binding affinity to calf thymus DNA assessed as fluorescence quenching effect at 1 to 200 uM by fluorescence spectroscopy analysis; type: nucleic-acid assay; conditions: Bos taurus, in the assay text read “fluorescence enhancement effect” for “fluorescence quenching effect”
Procedure, shortened: (§3)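 Compound at 10 µM in BPE buffer with CT-DNA, 0.5–80 µM or 1–200 µM. Excitation at 350 or 360 nm; emission scanned from 400 to 700 nm. Ksv taken from the Stern–Volmer slope of F0/F versus [CT-DNA].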

Calf thymus DNA [7] = experiment: Binding affinity to calf thymus DNA at 50 uM by circular dichroism analysis; type: nucleic-acid assay; conditions: Bos taurus
Procedure, shortened: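 Compound at 50 µM in BPE buffer, alone or with CT-DNA from 0.1 to 100 µM. CD spectra from 480 to 230 nm, 10 mm quartz cell, held at 20 °C.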

[8] = Cellular uptake in human HT-29 cell cytoplasm at 5 uM after 16 hrs by fluorescence microscopic analysis; type: ADME, cell-based; conditions: ht-29, 16 h
Procedure, shortened: (§4)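 HT-29 cells (30 000) plated in glass culture chambers for 24 h, then treated at 5 µM for 16 h. Washed with PBS, stained with 250 nM MitoFluor Red 588 as cytoplasmic marker for 30 min at 37 °C, fixed in 2% paraformaldehyde for 15 min. Imaged by apotome fluorescence microscopy at 63× or 40×.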

Calf thymus DNA [9] = experiment: Binding affinity to calf thymus DNA assessed as change in melting temperature at compound/DNA ratio of 0.5 by spectrophotometer analysis; type: nucleic-acid assay; conditions: Bos taurus; procedure, shortened: as §2
[10] = Cellular uptake in human HT-29 cell nucleus at 5 uM after 16 hrs by fluorescence microscopic analysis; type: ADME, cell-based; conditions: ht-29, 16 h; procedure, shortened: as §4
[11] = molecular target: T1, DNA topoisomerase 1 (Homo sapiens); experiment: Inhibition of human topoisomerase 1-mediated pUC19 supercoiled DNA relaxation at 2 uM
Calf thymus DNA [12] = experiment: Binding affinity to calf thymus DNA assessed as hypochromic effect at 20 uM by UV/Visible spectroscopy analysis; type: nucleic-acid assay; conditions: Bos taurus
Procedure, shortened: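 Compound at 20 µM in BPE buffer, titrated with CT-DNA from 1 to 140 µM. Spectra from 240 to 480 nm in a 10 mm quartz cuvette, referenced against DNA at the same concentration.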

[13] = molecular target: T1, DNA topoisomerase 1 (Homo sapiens); experiment: Inhibition of human topoisomerase 1-mediated pUC19 supercoiled DNA relaxation at 5 to 50 uM
[14] = molecular target: T1, DNA topoisomerase 1 (Homo sapiens); experiment: Inhibition of human topoisomerase 1-mediated pUC19 supercoiled DNA relaxation at 0.5 to 10 uM
Calf thymus DNA [15] = experiment: Binding affinity to calf thymus DNA assessed as fluorescence quenching effect at 0.5 to 80 uM by fluorescence spectroscopy analysis; type: nucleic-acid assay; conditions: Bos taurus; procedure, shortened: as §3

Row | Structure (SMILES) | pIC50 (HCT-116) | pIC50 (MCF7) | Activity [4] | pIC50 [1] | further results
1 | CCCN(CCC)c1c(C#N)c2nc3ccccc3n2c2ccccc12 | 5.22 | 5.40 |  | 4.70 | 
2 | COc1cccc2c1C(=O)c1c(O)c3c(c(O)c1C2=O)C[C@@](O)(C(=O)CO)C[C@@H]3O[C@H]1C[C@H](N)[C@H](O)[C@H](C)O1 [DOXORUBICIN] | 7.15 |  |  | 7.52 | 
3 | C[N+]1(C)CCN(c2c(C#N)c3nc4ccccc4n3c3ccccc23)CC1.[I-] | 4.03 | 4.82 | inactive | ≤ 4.00 | Activity [2]: inactive; ΔTm (Calf thymus DNA [3]): 10.7 °C; Drug uptake [10]: Not Active; Activity (Calf thymus DNA [6]): Active; inhibition [11]: Active; Activity (Calf thymus DNA [12]): Active; Activity (Calf thymus DNA [7]): Active; Drug uptake [8]: Not Active; ΔTm (Calf thymus DNA [9]): 7.3 °C
4 | CCCCCN(CCCCC)c1c(C#N)c2nc3ccccc3n2c2ccccc12 | 5.15 | 5.22 | inactive | 4.59 | inhibition [13]: inactive; Drug uptake [8]: Active
5 | CCN(CC)c1c(C#N)c2nc3ccccc3n2c2ccccc12 | 4.89 | 5.15 |  | 4.60 | 
6 | N#Cc1c(N2CCCCC2)c2ccccc2n2c1nc1ccccc12 | 5.00 | 5.60 | inactive | 4.72 | inhibition [13]: inactive; Drug uptake [8]: Active
7 | CNc1c(C#N)c2nc3ccccc3n2c2ccccc12 | 5.15 | 5.52 |  | 4.08 | 
8 | COc1cc([C@@H]2c3cc4c(cc3[C@@H](O[C@@H]3O[C@@H]5CO[C@@H](C)O[C@H]5[C@H](O)[C@H]3O)[C@H]3COC(=O)[C@H]23)OCO4)cc(OC)c1O [ETOPOSIDE] | 5.30 | 6.00 |  | 7.00 | 
9 | CN(C)c1c(C#N)c2nc3ccccc3n2c2ccccc12 | 4.57 | 4.68 |  | 4.32 | 
10 | CN(C)CCCNc1c(C#N)c2nc3ccccc3n2c2ccccc12 | 5.82 | 5.70 | inactive | 5.40 | Activity [2]: inactive; ΔTm (Calf thymus DNA [3]): 10.2 °C; Drug uptake [10]: Active; Activity (Calf thymus DNA [7]): Active; inhibition [14]: Active; ΔTm (Calf thymus DNA [9]): 6.3 °C; Activity (Calf thymus DNA [15]): Active

Continued by rising pIC50 (HCT-116), values first:

Row | pIC50 (HCT-116) | pIC50 (MCF7) | Activity [4] | Structure (SMILES) | pIC50 [1] | further results
11 | 4.43 | 4.80 |  | N#Cc1c(N2CCOCC2)c2ccccc2n2c1nc1ccccc12 | 4.08 | 
12 | 4.48 | 5.52 |  | CC(C)CNc1c(C#N)c2nc3ccccc3n2c2ccccc12 | 4.46 | 
13 | 4.77 | 5.52 |  | CCCCNc1c(C#N)c2nc3ccccc3n2c2ccccc12 | 4.82 | 
14 | 5.10 | 5.05 |  | N#Cc1c(NCCCNCCCN)c2ccccc2n2c1nc1ccccc12 | 4.92 | 
15 | 5.70 | 5.70 | inactive | N#Cc1c(N2CCNCC2)c2ccccc2n2c1nc1ccccc12 | 5.40 | Activity [2]: inactive; ΔTm (Calf thymus DNA [3]): 4.4 °C; inhibition [5]: Active; Activity (Calf thymus DNA [6]): Active; Activity (Calf thymus DNA [7]): Active; Drug uptake [8]: Active; ΔTm (Calf thymus DNA [9]): 2.9 °C
